In ChEMBL document CHEMBL1955840, “Proteasome inhibitors for cancer therapy” (Bioorg Med Chem, 2012) one finds IC50, Ratio IC50 and inhibition data, which are given here for ten molecules.

Test [1] can be described thus: Inhibition of chymotrypsin-like activity of human liver 20S proteasome assessed as release of AMC using Suc-LLVY-AMC fluorogenic substrate after 15 mins preincubation measured every 1.5 mins for 20 mins by fluorescence analysis. The essentials: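 Proteasome partially purified from postmortem human liver, 6.7 µg/mL final, in 20 mM Tris–Cl pH 7.5, 0.04% SDS, 5% DMSO; activated by 15 min preincubation at 27 °C. Suc-LLVY-AMC added to 100 µM; AMC fluorescence (ex 360/em 460 nm) read every 1.5 min for 20 min at 27 °C. Rates per inhibitor concentration; IC50 by non-linear regression; mean S.D., n = 3–6.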

Test [2] concerns the target Chymotrypsinogen A (Bos taurus, UniProt P00766). Put plainly: Inhibition of bovine alpha-chymotrypsin.
Test [3] concerns MOLT-4. The test is described as follows: Ratio of IC50 for chymotrypsin-like activity of 20S proteasome in human MOLT4 cells to IC50 for chymotrypsin-like activity of human liver 20S proteasome in cell-free assay. The class given is cell-based. The method, boiled down:
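Cell-permeability index: IC50 against chymotrypsin-like activity in intact Molt-4 cells divided by IC50 against isolated human liver 20S proteasome, both from fluorogenic substrate cleavage assays.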

Test [4] in a line: Inhibition of trypsin-like activity of 20S proteasome at 10 uM. The method, boiled down:
(§1)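 Percent inhibition measured at a single 10 µM concentration; averages of two independent experiments, each run in triplicate.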

Test [5] is described as follows: Antitumor activity against rat AT2 cells assessed as cell viability. The class given is functional, cell-based. The essentials: (§2)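 Tumor cell viability IC50 values; averages of two independent experiments, each performed in triplicate.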
Test [6] has as its target T1, Calpain-1 catalytic subunit (Homo sapiens) (UniProt P07384).
T1 sequence (whole entry): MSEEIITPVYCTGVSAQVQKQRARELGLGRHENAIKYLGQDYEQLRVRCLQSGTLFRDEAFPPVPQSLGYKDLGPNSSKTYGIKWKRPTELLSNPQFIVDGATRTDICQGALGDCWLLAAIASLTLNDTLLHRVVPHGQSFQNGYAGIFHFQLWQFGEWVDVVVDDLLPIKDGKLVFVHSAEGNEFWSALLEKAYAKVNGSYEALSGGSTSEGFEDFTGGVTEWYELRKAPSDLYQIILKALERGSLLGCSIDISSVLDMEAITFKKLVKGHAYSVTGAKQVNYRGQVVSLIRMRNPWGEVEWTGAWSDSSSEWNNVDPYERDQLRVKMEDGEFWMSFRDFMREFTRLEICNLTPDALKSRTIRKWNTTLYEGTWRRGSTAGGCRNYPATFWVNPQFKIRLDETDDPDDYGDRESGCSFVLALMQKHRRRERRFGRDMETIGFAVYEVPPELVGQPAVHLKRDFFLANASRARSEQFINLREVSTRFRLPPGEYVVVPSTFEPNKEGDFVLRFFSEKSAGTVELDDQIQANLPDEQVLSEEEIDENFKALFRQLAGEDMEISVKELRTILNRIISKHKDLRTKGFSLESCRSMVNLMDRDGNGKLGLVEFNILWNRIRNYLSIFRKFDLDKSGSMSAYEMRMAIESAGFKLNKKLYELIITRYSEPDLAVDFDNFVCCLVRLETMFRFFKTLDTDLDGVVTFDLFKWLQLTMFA
The test is described as follows: Inhibition of human calpain 1 at 10 uM. The method, boiled down:
as §1

Test [7] relates to DU-145. Put plainly: Antitumor activity against human DU145 cells assessed as cell viability. The class given is functional, cell-based. The essentials: as §2
The subject of test [8] is MCF7. The test is described as follows: Antitumor activity against human MCF7 cells assessed as cell viability. Format: functional, cell-based. The essentials:
as §2

Test [9] concerns the target Chymotrypsinogen A (Bos taurus) (UniProt P00766). Put plainly: Inhibition of bovine alpha-chymotrypsin at 10 uM. The essentials:
as §1

Test [10] deals with Lewis lung carcinoma cell line. Put plainly: Antitumor activity against mouse LLC cells assessed as cell viability. The class given is functional, cell-based. The essentials: as §2
The nature of test [11]: Inhibition of chymotrypsin-like activity of 20S proteasome in human MOLT4 cells assessed as release of AFC using MeOSuc-Phe-Leu-Phe-AFC substrate after 15 mins measured every 1.5 mins for 20 mins by fluorescence analysis. Format: cell-based. The note with it: MOLT-4. The essentials:
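Molt-4 human T-cell leukemia cells washed, resuspended at 6 × 10⁶ cells/mL in HEPES-buffered saline (pH 7.0) with KCl, NaCl, glucose, MgSO₄ and Na pyruvate. Fluorogenic AFC substrate at 100 µM, 0.6% DMSO final; incubated at 37 °C; AFC fluorescence (ex 420/em 490 nm) read every 1.5 min for 20 min. IC50 reported as mean S.D., n = 3–6.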

The subject of test [12] is OVCAR-3. The test is described as follows: Antitumor activity against human OVCAR3 cells assessed as cell viability. The class given is functional, cell-based. The method, boiled down: as §2
Test [13] concerns SK-MEL-5. Put plainly: Antitumor activity against human SK-MEL-5 cells assessed as cell viability. The class given is functional, cell-based. The essentials: as §2
In test [14] the test system is PANC-1. Put plainly: Antitumor activity against human PANC1 cells assessed as cell viability. Format: functional, cell-based. The method, boiled down:
as §2

For orientation: IC50 means the concentration at which inhibition is half-maximal. On to `CC(C)C[C@@H](C=O)NC(=O)[C@H](CCCN/C(N)=N/[N+](=O)[O-])NC(=O)C(CCCCCCCCN1C(=O)c2ccccc2C1=O)C1CCCC1` (stereo not given in full), for which, in [1], the 50% inhibitory concentration (IC50) is 2 nM.
Same read-out and setting: as for `CC(C)C[C@@H](C=O)NC(=O)[C@H](CCCN/C(N)=N/[N+](=O)[O-])NC(=O)C(CCCCCCCCC#N)C1CCCC1` (stereo not given in full), the figure is 6 nM; as for `CC(C)C[C@H](NC(=O)[C@H](CCCN/C(N)=N/[N+](=O)[O-])NC(=O)C(CCCCCCCCC#N)C1CCCC1)C(=O)C(=O)NCCNS(=O)(=O)c1ccccc1` (stereo not given in full), 1 nM; as for `CC(C)C[C@H](NC(=O)[C@H](CCCN/C(N)=N/[N+](=O)[O-])NC(=O)C(CCCCCCCCC#N)C1CCCC1)B1OC(C)(C)C(C)(C)O1` (stereo not given in full), 6 nM.
For `CC(C)C[C@H](NC(=O)[C@H](CCCN=C(N)N[N+](=O)[O-])NC(=O)C(CCCCCCCCC#N)C1CCCC1)B1O[C@@H]2[C@@H]3C[C@H](C[C@]2(C)O1)C3(C)C` (mixture of isomers), the concentration for half-maximal inhibition (IC50) in test [2] is greater than 10000 nM.
In general, inhibition refers to the share of the control response that was lost under treatment. Turning to `CC(C)C[C@H](NC(=O)[C@H](CCCN/C(N)=N/[N+](=O)[O-])NC(=O)C(CCCCCCCCC#N)C1CCCC1)B1O[C@@H]2[C@@H]3C[C@H](C[C@]2(C)O1)C3(C)C` (mixture of isomers), in [3], the Ratio IC50 is 69. The inhibition in test [4] came to 0%; in [6], 2%; in test [9], 24%. Also, the IC50 is greater than 1000 nM in test [5]; 3.5 nM in test [1]; 293 nM in [7]; 425 nM in test [8]; 585 nM in test [10]; 240 nM in [11]. The IC50 came to 69 nM in [12], 85 nM in [13] and 283 nM in test [14].
Regarding `CC(C)C[C@H](NC(=O)[C@H](CCCN/C(N)=N/[N+](=O)[O-])NC(=O)C(CCCCCCCCN1C(=O)c2ccccc2C1=O)C1CCCC1)B1O[C@@H]2[C@@H]3C[C@H](C[C@]2(C)O1)C3(C)C` (mixture of isomers), the Ratio IC50 in test [3] was found to be 20. In addition, the inhibition in [4] was 20%; in test [6] it was 11%; in [9], 30%. Moreover, the IC50 was greater than 1000 nM in test [5]; 3.5 nM in test [1]; 167 nM in test [7]; greater than 10000 nM in [2]; 292 nM in [8]; 513 nM in test [10]. Moreover, the half-inhibitory concentration (IC50) was found to be 70 nM in test [11], 29 nM in test [12], 82 nM in test [13] and 184 nM in test [14].
Turning to `CC(C)C[C@H](NC(=O)[C@H](CCCN/C(N)=N/[N+](=O)[O-])NC(=O)C(CCCCCCCCC#N)C1CCCC1)B(O)O` (mixture of isomers), the Ratio IC50 in [3] stood at 840. For the same molecule, the inhibition amounted to 5% in test [4] and 30% in test [9]. The values for the concentration for half-maximal inhibition (IC50) in [1] and in [11] were 8.7 nM and 7340 nM, respectively.
As to `CC(C)C[C@H](NC(=O)[C@H](CCCNC(=N)N[N+](=O)[O-])NC(=O)C(CCCCCCCCC#N)C1CCCC1)B(O)O` (mixture of isomers), in test [2], the IC50 was greater than 10000 nM.
On to `CC(C)C[C@H](NC(=O)[C@H](CCCN/C(N)=N/[N+](=O)[O-])NC(=O)C(CCCCCCCCN1C(=O)c2ccccc2C1=O)C1CCCC1)B(O)O` (mixture of isomers), for which the Ratio IC50 in test [3] is 690. Also, the inhibition in [4] is 24%; in test [6] it was 0%; in [9], 2%. Besides, the results for the IC50 in [1], in test [2] and in [11] were 4.1 nM, greater than 10000 nM and 2830 nM, respectively.
